Results published in ChEMBL document CHEMBL1821569, “Synthesis of novel 1,2,5-trisubstituted benzimidazoles as potential antitumor agents” (2011).

How the values were obtained:
Format in all cases: functional
[1] = tested on: TK-10; assay: Antitumor activity against human TK10 cells after 48 hrs by SRB assay; conditions: TK-10, 48 h
Procedure, shortened: (§1)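 NCI 60-cell-line secondary screen. Continuous 48 h exposure at five concentration levels. Cell growth estimated by sulforhodamine B protein staining. GI50 taken as the concentration giving 50% reduction in net protein increase relative to untreated control cells over the incubation. TGI (total growth inhibition) and LC50 (50% cell kill) were also derived.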

[2] = tested on: KM12; assay: Antitumor activity against human KM12 cells after 48 hrs by SRB assay; conditions: KM12, 48 h
Procedure, shortened: (§2)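 NCI 60-cell-line secondary screen. Cells were exposed continuously to drug for 48 h at five concentration levels (100, 10, 1.0, 0.1 and 0.01). Growth was estimated by sulforhodamine B protein staining. GI50 is the concentration giving a 50% reduction in net protein increase versus untreated control cells over the incubation. TGI (total growth inhibition) and LC50 (50% cell kill) were also derived.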

[3] = tested on: SK-MEL-28; assay: Antitumor activity against human SK-MEL-28 cells after 48 hrs by SRB assay; conditions: SK-MEL-28, 48 h; procedure, shortened: as §2
[4] = tested on: NCI-H322M; assay: Antitumor activity against human NCI-H322M cells after 48 hrs by SRB assay; procedure, shortened: as §2
[5] = tested on: SN12C; assay: Antitumor activity against human SN12C cells after 48 hrs by SRB assay; procedure, shortened: as §2
[6] = tested on: NCI/ADR-RES; assay: Antitumor activity against human NCI/ADR-RES cells after 48 hrs by SRB assay; procedure, shortened: as §2
[7] = tested on: MDA-MB-435; assay: Antitumor activity against human MDA-MB-435 cells after 48 hrs by SRB assay; conditions: MDA-MB-435, 48 h; procedure, shortened: as §2
[8] = tested on: LOX IMVI; assay: Antitumor activity against human LOXIMVI cells after 48 hrs by SRB assay; procedure, shortened: as §2
[9] = tested on: HOP-62; assay: Antitumor activity against human HOP62 cells after 48 hrs by SRB assay; conditions: HOP-62, 48 h; procedure, shortened: as §2
[10] = tested on: RPMI-8226; assay: Antitumor activity against human RPMI8226 cells after 48 hrs by SRB assay; conditions: RPMI-8226, 48 h; procedure, shortened: as §2
[11] = tested on: CCRF-CEM; assay: Antitumor activity against human CCRF-CEM cells after 48 hrs by SRB assay; procedure, shortened: as §2
[12] = tested on: NCI-H226; assay: Antitumor activity against human NCI-H226 cells after 48 hrs by SRB assay; conditions: NCI-H226, 48 h; procedure, shortened: as §2
[13] = tested on: PC-3; assay: Antitumor activity against human PC3 cells after 48 hrs by SRB assay; conditions: PC-3, 48 h; procedure, shortened: as §2
[14] = tested on: K562; assay: Antitumor activity against human K562 cells after 48 hrs by SRB assay; conditions: K562, 48 h; procedure, shortened: as §2
[15] = tested on: SK-OV-3; assay: Antitumor activity against human SKOV3 cells after 48 hrs by SRB assay; conditions: SK-OV-3, 48 h; procedure, shortened: as §2
[16] = tested on: SR; assay: Antitumor activity against human SR cells after 48 hrs by SRB assay; procedure, shortened: as §1
[17] = tested on: UACC-62; assay: Antitumor activity against human UACC62 cells after 48 hrs by SRB assay; conditions: UACC-62, 48 h; procedure, shortened: as §1
[18] = tested on: SW-620; assay: Antitumor activity against human SW620 cells after 48 hrs by SRB assay; conditions: SW-620, 48 h; procedure, shortened: as §1
[19] = tested on: MDA-MB-468; assay: Antitumor activity against human MDA-MB-468 cells after 48 hrs by SRB assay; conditions: MDA-MB-468, 48 h; procedure, shortened: as §2
[20] = tested on: U-251; assay: Antitumor activity against human U251 cells after 48 hrs by SRB assay; conditions: U-251, 48 h; procedure, shortened: as §1
[21] = tested on: SF-295; assay: Antitumor activity against human SF295 cells after 48 hrs by SRB assay; conditions: SF-295, 48 h; procedure, shortened: as §2
[22] = tested on: SK-MEL-5; assay: Antitumor activity against human SK-MEL-5 cells after 48 hrs by SRB assay; conditions: SK-MEL-5, 48 h; procedure, shortened: as §2
[23] = tested on: RXF 393; assay: Antitumor activity against human RXF393 cells after 48 hrs by SRB assay; conditions: RXF 393, 48 h; procedure, shortened: as §2
[24] = tested on: SK-MEL-2; assay: Antitumor activity against human SK-MEL-2 cells after 48 hrs by SRB assay; conditions: SK-MEL-2, 48 h; procedure, shortened: as §2
[25] = tested on: OVCAR-3; assay: Antitumor activity against human OVCAR3 cells after 48 hrs by SRB assay; conditions: OVCAR-3, 48 h; procedure, shortened: as §2
[26] = tested on: OVCAR-5; assay: Antitumor activity against human OVCAR5 cells after 48 hrs by SRB assay; conditions: OVCAR-5, 48 h; procedure, shortened: as §2
[27] = tested on: HCT-15; assay: Antitumor activity against human HCT15 cells after 48 hrs by SRB assay; conditions: HCT-15, 48 h; procedure, shortened: as §2
[28] = tested on: UO-31; assay: Antitumor activity against human UO31 cells after 48 hrs by SRB assay; conditions: UO-31, 48 h; procedure, shortened: as §1
[29] = tested on: MCF7; assay: Antitumor activity against human MCF7 cells after 48 hrs by SRB assay; conditions: MCF7, 48 h; procedure, shortened: as §2
[30] = tested on: COLO 205; assay: Antitumor activity against human COLO205 cells after 48 hrs by SRB assay; conditions: COLO 205, 48 h; procedure, shortened: as §2
[31] = tested on: T47D; assay: Antitumor activity against human T47D cells after 48 hrs by SRB assay; procedure, shortened: as §1
[32] = read-out: LC50 (the source's name)

COC(=O)c1ccc2c(c1)nc(-c1ccc(Cl)cc1)n2-c1cc(C(C)(C)C)[nH]n1
GI50 [1]: 6.94 µM
TGI [1]: > 100 µM
CC50 [1, 32]: > 100 µM
GI50 [2]: 2.12 µM
TGI [2]: 6.07 µM
CC50 [2, 32]: > 100 µM
GI50 [3]: 3.38 µM
TGI [3]: 15.5 µM
CC50 [3, 32]: 0.552 µM
GI50 [4]: 10.4 µM
LC50 (50% cell kill) [4]: > 100 µM
TGI [4]: 86.4 µM
GI50 [5]: 4.34 µM
TGI [5]: 27.7 µM
CC50 [5, 32]: > 100 µM
GI50 [6]: 2.72 µM
TGI [6]: 7.35 µM
CC50 [6, 32]: > 100 µM
GI50 [7]: 1.19 µM
TGI [7]: 5 µM
CC50 [7, 32]: 0.505 µM
GI50 [8]: 3.7 µM
TGI [8]: 14.5 µM
CC50 [8, 32]: 0.429 µM
GI50 [9]: 3.41 µM
LC50 (concentration giving 50% cell kill) [9]: > 100 µM
TGI [9]: 21 µM
GI50 [10]: 3.93 µM
TGI [10]: 19 µM
CC50 [10, 32]: > 100 µM
GI50 [11]: 4.91 µM
TGI [11]: > 100 µM
CC50 [11, 32]: > 100 µM
GI50 [12]: 4.09 µM
LC50 (50% cell kill) [12]: > 100 µM
TGI [12]: 44 µM
GI50 [13]: 2.93 µM
TGI [13]: 15.7 µM
CC50 [13, 32]: > 100 µM
GI50 [14]: 4.2 µM
TGI [14]: > 100 µM
CC50 [14, 32]: > 100 µM
GI50 [15]: 3.71 µM
TGI [15]: 31 µM
CC50 [15, 32]: > 100 µM
GI50 [16]: 3.23 µM
TGI [16]: > 100 µM
CC50 [16, 32]: > 100 µM
GI50 [17]: 2.01 µM
TGI [17]: 7.78 µM
CC50 [17, 32]: 0.463 µM
GI50 [18]: 3.24 µM
TGI [18]: > 100 µM
CC50 [18, 32]: > 100 µM
GI50 [19]: 2.4 µM
TGI [19]: 7.98 µM
CC50 [19, 32]: > 100 µM
GI50 [20]: 4.13 µM
TGI [20]: 22.7 µM
CC50 [20, 32]: > 100 µM
GI50 [21]: 2.48 µM
TGI [21]: 8.98 µM
CC50 [21, 32]: > 100 µM
GI50 [22]: 2.02 µM
TGI [22]: 5.1 µM
CC50 [22, 32]: 0.186 µM
GI50 [23]: 1.57 µM
TGI [23]: 5.77 µM
CC50 [23, 32]: 0.569 µM
GI50 [24]: 3.89 µM
TGI [24]: 18.1 µM
CC50 [24, 32]: > 100 µM
GI50 [25]: 2.35 µM
TGI [25]: 6.13 µM
CC50 [25, 32]: 0.915 µM
GI50 [26]: 12.9 µM
TGI [26]: 60.1 µM
CC50 [26, 32]: > 100 µM
GI50 [27]: 4.36 µM
LC50 (50% cell kill) [27]: > 100 µM
TGI [27]: > 100 µM
GI50 [28]: 3.35 µM
TGI [28]: 44.1 µM
CC50 [28, 32]: > 100 µM
GI50 [29]: 2.79 µM
TGI [29]: 12.3 µM
CC50 [29, 32]: > 100 µM
GI50 [30]: 2.29 µM
TGI [30]: 6.04 µM
CC50 [30, 32]: 0.463 µM
GI50 [31]: 3.64 µM
TGI [31]: > 100 µM
CC50 [31, 32]: > 100 µM
